Screening results as filed in PubChem.
PolyA inh: inhibitors of polyadenylation in S. cerevisiae; hit rate 0.02% among 300,000; activity score, % at 12 µM; AID 1875; S. cerevisiae SKY197-pL101 polyadenylation reporter, beta-gal luminescence; efflux-impaired pdr1/pdr3 knockout yeast; score 100 = 6 SD above DMSO;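 active = lowest replicate activity score at least 50, where 100 means six control SD above control mean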;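 note: yeast exposed to compound for 9 h at 30 °C; higher score means more reporter readthrough which indicates perturbed polyadenylation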
CHT block: human CHT choline transport inhibition; B-score at 10 µM; CHT-expressing cells, membrane potential dye, choline response; active compounds read low; hit rate 0.86% among 310,000;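 active = B-score over 3 SD under the library average, and starting fluorescence ratio not unusually high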;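 note: choline stimulus applied at its EC90 after an EC20 pre-addition; B-score computed on integrated fluorescence ratio after choline addition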
Target sequence (Q9GZV3 whole entry, looked up): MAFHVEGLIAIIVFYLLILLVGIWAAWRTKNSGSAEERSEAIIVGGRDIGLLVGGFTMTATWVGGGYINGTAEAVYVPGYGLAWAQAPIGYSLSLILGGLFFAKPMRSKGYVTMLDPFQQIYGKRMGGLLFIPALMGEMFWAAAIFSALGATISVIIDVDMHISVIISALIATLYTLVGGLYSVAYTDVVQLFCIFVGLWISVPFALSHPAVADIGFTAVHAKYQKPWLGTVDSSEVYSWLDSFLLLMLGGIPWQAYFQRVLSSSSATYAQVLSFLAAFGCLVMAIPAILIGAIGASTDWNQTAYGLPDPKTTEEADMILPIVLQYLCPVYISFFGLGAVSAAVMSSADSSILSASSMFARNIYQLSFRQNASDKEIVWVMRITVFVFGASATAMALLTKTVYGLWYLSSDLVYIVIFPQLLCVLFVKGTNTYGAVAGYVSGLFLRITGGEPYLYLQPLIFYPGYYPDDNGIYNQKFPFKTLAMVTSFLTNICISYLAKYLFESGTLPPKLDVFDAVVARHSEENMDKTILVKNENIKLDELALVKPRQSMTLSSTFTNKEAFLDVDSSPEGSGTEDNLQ
T cruzi repl: T. cruzi replication inhibition; AID 1885; hit rate 1.4% among 300,000; T. cruzi beta-gal in NIH3T3, luminescence, 90 h; inhibition, % (no concentration beside the values);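 active = mean inhibition across valid replicates above about 55%, limit read from the data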;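 note: signal also drops with host cell toxicity which is not excluded here; 0% = plate median of DMSO wells and 100% = zero luminescence signal; higher percent means less beta-gal luminescence so fewer parasites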
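Incubation – ≥90 h infection period, 3 h prior cell attachment · System – NIH/3T3 fibroblasts plus reporter T. cruzi · Doses – compound pinned at 50 nL/well, DMSO · Read-out basis – percent inhibition of parasite-derived β-gal signal · Signal – luminescent β-galactosidase signal after 60 min lysis · Also added – 5000 T. cruzi trypomastigotes/well · Medium – Low-serum DMEM with 2% FBS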
CHT allo act: human CHT allosteric activation. Q9GZV3. CHT-expressing cells, membrane potential dye, choline EC20; active compounds read high; LV-AA mutant CHT in HEK293 cells. B-score at 10 µM. hit rate 0.49% among 310,000. AID 488977;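 active = initial fluorescence not abnormally high and integrated response B-score, plate-corrected, over 3 SD above library mean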
The depositor's hits bear a star; i = inactive; nt = not tested or not shown. Most compounds without a hit are left out; they make up all but 2.6% or so of the library.

SMILES	PolyA inh	CHT block	T cruzi repl	CHT allo act
CCOc1ccc(CCNC(=O)c2cc(-c3ccccc3)c(N3CCOCC3)s2)cc1	1.8	i	57.8*	i
COc1cccc(-n2c(SCC(=O)Nc3sc4c(c3C(N)=O)CCC4)nc3ccccc3c2=O)c1	-10.6	i	59.5*	i
COc1ccccc1CNC(=O)C(=O)NCC1CCCN1S(=O)(=O)c1cccs1 (stereo not given)	4.9	i	62.0*	i
Cc1noc(C)c1CSc1nnc2n(-c3ccccc3)c(=O)c3ccccc3n12	-4.5	i	15.4	i
CCN(C(=O)COC(=O)c1cccs1)c1c(N)n(Cc2ccccc2)c(=O)[nH]c1=O	2.6	i	-19.2	i
CC(C)=CCOc1c2ccoc2cc2oc(=O)ccc12	53.5*	i	3.2	i
Cc1cccc2cc(CN(CCCN(C)C)C(=S)NCCc3ccccc3)c(=O)[nH]c12	9.2	i	62.0*	i
O=[N+]([O-])c1cc(Cl)cc(/C=N/NC(=S)Nc2ccc(S(=O)(=O)N3CCOCC3)cc2)c1O	-8.0	-8.77*	14.5	i
Cc1ccc(NC(=S)N2CCn3cccc3C2c2cccnc2)cc1 (stereo not given)	-12.0	i	-4.9	i
Cc1ccc(S(=O)(=O)Nc2cccc3cccnc23)c([N+](=O)[O-])c1	72.4*	i	15.0	i
Cc1cc(N2CCN(C)CC2)nc2ccc(NC(=S)NCCC(C)C)cc12	-2.8	i	57.4*	i
COc1cc2c(cc1OC)/C(=C/C(=O)c1ccc(F)cc1)NCC2	0.3	i	-12.4	i
CCOC(=O)N1CCN(Cc2cc(=O)oc3cc4c(cc23)CCC4)CC1	-4.9	i	6.8	i
CC1=C([N+](=O)[O-])C(c2ccc(Cl)cc2)NC(=O)N1 (stereo not given)	-19.3	i	3.7	i
O=[N+]([O-])c1ccccc1S(=O)(=O)Nc1ccn(Cc2c(F)cccc2Cl)n1	11.8	i	-3.0	i
O=C(O)c1ccc(-c2sc(Nc3ccccc3)n[n+]2-c2ccccc2)cc1	-6.6	i	-13.8	i
CN1CCC(N(C)S(=O)(=O)c2ccc(C(C)(C)C)cc2)CC1	1.9	i	64.6*	i
CCCCCn1c(N2CCC(Cc3ccccc3)CC2)nc2c1c(=O)[nH]c(=O)n2C	17.7	i	56.8*	i
Cc1ccc(C)c(NS(=O)(=O)c2cc(C(=O)N3CCc4ccccc4C3)ccc2Cl)c1	-42.6	i	55.6*	i
CCn1nc(C)c(CN2CCCC(CO)(Cc3cccc(Cl)c3)C2)c1C (stereo not given)	0.1	i	55.2*	i
COc1ccc(CN2CCCC(N3CCN(c4cccc(Cl)c4)CC3)C2)cc1OC (stereo not given)	-6.8	i	55.7*	i
CNC(=O)c1cc(C(=O)c2ccc(F)cc2C(F)(F)F)c[nH]1	-15.1	i	-7.4	i
C#CCOCCOCCOCCNc1nc(N2CCN(C(=O)C([C@@H](C)CC)n3cc(C(N)CO)nn3)CC2)nc(N2CCN(C(=O)[C@H](CCC(=O)O)n3cc(C(N)[C@H](C)CC)nn3)CC2)n1 (stereo not given in full)	14.5	nt	-7.8	nt
O=C(c1ccc2c3c(cccc13)CC2)C1CCCN(Cc2cccnc2)C1 (stereo not given)	2.6	i	62.1*	i
Cc1ccc(Cn2ncc3c(N4CCN(c5ccccc5C)CC4)ncnc32)cc1	-20.7	i	59.4*	i
SMILES	PolyA inh	CHT block	T cruzi repl	CHT allo act
CN(C)CCCn1c(SCC(=O)Nc2nc(-c3cccc(Br)c3)cs2)nc2ccccc2c1=O	8.0	i	68.3*	i
Cc1nc2ccc([N+](=O)[O-])cc2c(=O)n1Cc1ccc([N+](=O)[O-])cc1	6.8	i	34.5	i
Cc1nn(Cc2c(F)c(F)c(F)c(F)c2F)c(C)c1NC(=O)c1nn(C)c(C)c1Br	19.2	i	14.4	i
O=[N+]([O-])c1ccc(N=Nc2ccc(O)cc2O)cc1	-18.0	-9.85*	45.4	i
CCCCOC(=O)Nc1nnc(C(C)C)s1	-24.0	i	64.3*	i
Cc1ccccc1C1C(C#N)=C2N=C(N)c3c(sc4c3CCCCC4)N2C2=C1C(=O)CC(C)(C)C2 (stereo not given)	-4.2	i	57.6*	i
CSc1ccccc1NC(=S)N/N=C/c1cccn1Cc1cccc(C)c1	17.3	i	65.4*	i
O=C(NNc1ccnc2cc(Cl)ccc12)C1CCCCC1	39.0	i	32.4	i
Cn1c(=O)n(C)c2cc(N3CCOCC3)c(NC(=O)c3cccc(Cl)c3)cc21	-10.2	i	-3.9	i
COc1ccc(N2CCN(C(=O)CSc3ncnc4scc(-c5ccc(C)cc5)c34)CC2)cc1	10.1	i	75.8*	i
